Consider 6 compounds from paper PMC12690059 (Dose-Response, 2025).

Molecules are shown by their SMILES. Where two headings read alike, the source gives them in different places.

In data set [1] the test system is Nrf2/HO-1 and Casp-3 pathways. The data set can be described thus: In vivo mechanistic validation using pathway inhibitors. The note with it: for Effect on P.indicus-induced reduction in serum cTn-T: ML385 30 mg/kg or Z-DEVD-FMK 1 mg/kg i.p. before P. indicus 54 mg/kg + ISO; for Intrinsic cardiotoxicity of inhibitor: control experiments. Also on record: species or system Sprague-Dawley (SD) rats. The method, boiled down: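 Rats (n = 8/group) received the test extract at 54 mg/kg p.o. on days 1-14 and ISO 85 mg/kg s.c. on days 7-14. An Nrf2 inhibitor (30 mg/kg) or a caspase-3 inhibitor (1 mg/kg) was given i.p. 30 min before each gavage; an ISO + vehicle group was included. Inhibition was checked by myocardial HO-1/cleaved caspase-3 western blot. Myocardial SOD and MDA (homogenate, ELISA) and serum cTn-T were measured.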

The format of data set [2] is in vivo, Sprague-Dawley rats. The essentials: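 Healthy SD rats (n = 6) received a single oral dose of extract at 54 mg/kg. Tail-vein blood (0.3 mL) was taken at 0, 0.25, 0.5, 1, 2, 4, 8, 12 and 24 h; plasma was stored at −80°C. Marker compounds were measured by validated HPLC-DAD (C18, 35°C, 0.1% formic acid water/methanol gradient).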
In data set [3] the test system is ISO-induced myocardial ischemia. The data set can be described thus: ECG monitoring. Format: in vivo, Sprague-Dawley (SD) rats. Particulars: propranolol 30 mg/kg oral 14 days. The essentials: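 Male SD rats (n = 10/group) were dosed orally for 14 days, with ISO 85 mg/kg s.c. on days 7-14. Twenty-four hours after the last ISO, rats were anesthetized with 2% pentobarbital sodium (30 mg/kg i.p.) and fixed supine. Lead II ECG was recorded for 60 min for ST-segment and T-wave changes, QRS duration and VPB incidence.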

The next data set deals with Cleaved caspase-3. The data set can be described thus: Western blot of myocardial cleaved caspase-3. Format: in vivo, Sprague-Dawley (SD) rats. Particulars: propranolol 30 mg/kg oral 14 days; ISO rats; Control = 1.00. A general note: Immunoblotting shows a protein as a band on a membrane.
For the next data set, the system named is Bax. The data set can be described thus: Western blot of myocardial Bax. Format: in vivo, Sprague-Dawley (SD) rats. The note with it: propranolol 30 mg/kg oral 14 days; ISO rats; Control = 1.00.
Data set [4] relates to ISO-induced myocardial ischemia. As to the kind of experiment: Masson's trichrome staining, myocardial fibrotic area. It is filed as in vivo, Sprague-Dawley (SD) rats. The note with it: propranolol 30 mg/kg oral 14 days; ISO rats. The method, boiled down: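 ISO model: SD rats, 14-day oral pretreatment, ISO 85 mg/kg s.c. on days 7-14. Paraffin heart sections (4 μm) were deparaffinized and stained with Weigert's iron hematoxylin, then Biebrich scarlet-acid fuchsin, phosphomolybdic-phosphotungstic acid and aniline blue; collagen stains blue. Images were taken at 200x. Fibrosis was expressed as collagen-positive area as a percentage of total myocardial area.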

The test system is the same in data set [5]. As to the kind of experiment: H&E histopathological score of myocardial tissue. Format: in vivo, Sprague-Dawley (SD) rats. The note with it: propranolol 30 mg/kg oral 14 days; ISO rats. The method, boiled down: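 ISO model: SD rats, 14-day oral pretreatment, ISO 85 mg/kg s.c. on days 7-14. Hearts were fixed in 4% paraformaldehyde for 24 h, paraffin-embedded and cut at 4 μm. Sections were H&E-stained and examined by light microscopy for myocardial damage. Final scores were consensus evaluations.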

A further data set has as its system Nrf2. As to the kind of experiment: Western blot of myocardial Nrf2. Format: in vivo, Sprague-Dawley (SD) rats. The note with it: propranolol 30 mg/kg oral 14 days; ISO rats; Control = 1.00.
The next data set deals with Bcl-2. The data set can be described thus: Western blot of myocardial Bcl-2. Format: in vivo, Sprague-Dawley (SD) rats. The note with it: propranolol 30 mg/kg oral 14 days; ISO rats; Control = 1.00.
In the next data set the test system is HO-1. The data set can be described thus: Western blot of myocardial HO-1. It is filed as in vivo, Sprague-Dawley (SD) rats. Particulars: propranolol 30 mg/kg oral 14 days; ISO rats; Control = 1.00.
For data set [6], the system named is ISO-induced myocardial ischemia. As to the kind of experiment: Cardiac index. It is filed as in vivo, Sprague-Dawley (SD) rats. Particulars: propranolol 30 mg/kg oral 14 days; vs ISO. The method, boiled down:
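Male SD rats (200 ± 20 g, n = 10/group) received oral gavage daily for 14 days, with ISO 85 mg/kg s.c. on days 7-14, 30 min post-gavage. After ECG, hearts were excised, rinsed in pre-cooled saline, blotted dry and weighed. Cardiac index = heart weight/body weight, in mg/g.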

[7] abbreviates: Sprague-Dawley, rat, plasma, po, 54 mg/kg.
Setting [8] is: rat plasma, single oral P. indicus extract 54 mg/kg, n = 6.

Take `Cc1ccccc1C(=O)N1CCc2cc(-c3nc(NC(=O)Cc4ccc5c(c4)OCO5)sc3C)ccc21` [ML385]: the “Effect on P.indicus's antioxidant effect (SOD activity, MDA content)” value in data set [1] (ML385 30 mg/kg i.p. before P. indicus 54 mg/kg + ISO) is “nullified P.indicus’s antioxidant effect”. Also, in data set [1], the “Effect on P.indicus-induced reduction in serum cTn-T” value is “attenuated the P.indicus-induced reduction in serum cTn-T” and the “Intrinsic cardiotoxicity of inhibitor” value was “ruled out intrinsic cardiotoxicity”.

Regarding `CCCCC/C=C\C/C=C\CCCCCCCC(=O)O` [Linoleic acid], in data set [2] (setting [7]), the AUC(0-t) stood at 7210 ± 950 ng·h/mL, the highest concentration (Cmax) came to 2450 ± 300 ng/mL, the Tmax was 0.25 ± 0.08 h and the half-life was 1.8 ± 0.2 h.

With `COc1cc(/C=C/C(=O)O)ccc1O` [Ferulic acid], in data set [2] (setting [8]), the AUC0-24h worked out at 3420 ± 510 ng·h/mL, the Cmax worked out at 850 ± 110 ng/mL, the Tmax was determined as 0.52 ± 0.15 h and the t1/2 was 2.8 ± 0.3 h.

Take `O=c1c(O[C@@H]2O[C@H](CO)[C@@H](O)[C@H](O)[C@H]2O)c(-c2ccc(O)c(O)c2)oc2cc(O)cc(O)c12` [Quercetin-3-O-glucoside]: in data set [2] (setting [7]), the AUC(0-t) amounted to 5950 ± 720 ng·h/mL, the Cmax worked out at 1280 ± 150 ng/mL and the half-life is 3.2 ± 0.4 h. In addition, the Tmax in data set [2] (setting [8]) came out at 0.50 ± 0.12 h.

Regarding `COC(=O)CC[C@H](NC(=O)[C@H](CC(=O)OC)NC(=O)OCc1ccccc1)C(=O)N[C@H](C(=O)N[C@@H](CC(=O)OC)C(=O)CF)C(C)C` [Z-DEVD-FMK], in [1], the “Effect on P.indicus-induced reduction in serum cTn-T” value is given as “attenuated the P.indicus-induced reduction in serum cTn-T” and the “Intrinsic cardiotoxicity of inhibitor” value is “ruled out intrinsic cardiotoxicity”. Also, the “Effect on P.indicus suppression of cleaved caspase-3 (western blot)” value in data set [1] (Z-DEVD-FMK 1 mg/kg i.p. 30 min before each P. indicus gavage (54 mg/kg) + ISO) was “reversed the suppression of cleaved caspase-3”. In data set [1] (Z-DEVD-FMK 1 mg/kg i.p. before P. indicus 54 mg/kg + ISO), the “Effect on P.indicus's anti-apoptotic action” value was “selectively blocked its anti-apoptotic action”.

Compound `CC(C)NCC(O)COc1cccc2ccccc12` (stereo not drawn) [propranolol] had an ST-segment elevation in data set [3] (ISO 85 mg/kg s.c. days 7-14) of 0.024 ± 0.033 mV. Moreover, in [3] (ISO rats), the QRS duration stood at 0.041 ± 0.002 s and the “Ventricular premature beats (VPBs)” value is recorded as 1.2 ± 0.3 beats/60 min. The “Relative expression of protein Cleaved caspase-3” value in the data set with Cleaved caspase-3 was 2.48 ± 0.63. In addition, the “Relative expression of protein Bax” value in the data set with Bax is listed as 1.74 ± 0.36. The “Fibrotic area (Masson's trichrome)” value in [4] came out at 11.2 ± 2.1%. Further, the “Pathological score (H&E) vs ISO group” value in data set [5] is “significantly lower”. In the data set with Nrf2, the “Relative expression of protein Nrf2” value turned out to be 2.55 ± 0.21. The “Relative expression of protein Bcl-2” value in the data set on Bcl-2 is reported as 0.63 ± 0.08. In addition, the “Relative expression of protein HO-1” value in the data set with HO-1 worked out at 3.80 ± 0.64. In addition, in data set [6], the “ISO-induced increase of cardiac index (heart weight/body weight ratio)” value is on record as “significantly attenuated”.

A word on the AUC(0-t): it is the area under the concentration-time curve up to a stated or last time point. A higher AUC(0-t) goes with high exposure. The term Cmax denotes the peak of the concentration-time curve. A word on the Tmax: it is the time from dosing to the highest level. In general, half-life refers to the time needed for the level to fall by half in the phase considered.
